According to ChEMBL document CHEMBL1157895, “Truxillic acid derivatives act as peroxisome proliferator-activated receptor gamma activators” (Bioorg Med Chem Lett, 2010):
The source made the active and inactive calls. The calls are words filed in the database; no cut-off is given here.

Key:
Assay type in all cases: functional
[1] = target: T1, Peroxisome proliferator-activated receptor gamma (Homo sapiens, UniProt P37231); assay: Agonist activity at human PPARgamma by Gal4 transactivation assay
T1 sequence (P37231 whole entry): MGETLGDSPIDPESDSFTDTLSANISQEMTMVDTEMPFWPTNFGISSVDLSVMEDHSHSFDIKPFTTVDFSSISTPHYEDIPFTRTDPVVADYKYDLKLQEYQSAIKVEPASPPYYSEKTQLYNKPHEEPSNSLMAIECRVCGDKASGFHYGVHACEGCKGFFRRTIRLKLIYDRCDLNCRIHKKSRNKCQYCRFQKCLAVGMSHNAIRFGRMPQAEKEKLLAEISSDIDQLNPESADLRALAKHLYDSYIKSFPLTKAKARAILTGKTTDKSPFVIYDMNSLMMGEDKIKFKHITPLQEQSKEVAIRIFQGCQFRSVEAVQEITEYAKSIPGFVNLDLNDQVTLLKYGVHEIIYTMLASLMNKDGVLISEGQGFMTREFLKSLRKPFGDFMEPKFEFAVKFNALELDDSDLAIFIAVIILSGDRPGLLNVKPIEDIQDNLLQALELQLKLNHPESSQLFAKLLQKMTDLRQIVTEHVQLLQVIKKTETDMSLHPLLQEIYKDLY
Method in brief: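 Human PPARγ Gal4-hybrid luciferase reporter transactivation assay. EC50 was calculated from concentration-response data, with maximum activation taken at the highest tested concentration.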

[2] = target: T2, Peroxisome proliferator-activated receptor gamma (Homo sapiens) (UniProt P37231); assay: (§1) Agonist activity at human PPARgamma at 10 uM by Gal4 transactivation assay relative to pioglitazone
T2 sequence (whole entry): T1 sequence (P37231 whole entry)
Method in brief: (§2)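 Cell-based Gal4-hybrid transactivation assay with a luciferase reporter for human PPARγ. Compounds were tested at 10 µM. Activation is expressed relative to 1 µM pioglitazone, which was set as 100% activation. Values are the mean and standard deviation of at least three independent experiments.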

[3] = target: T3, Peroxisome proliferator-activated receptor delta (Homo sapiens) (UniProt Q03181); assay: Agonist activity at human PPARdelta at 10 uM by Gal4 transactivation assay relative to pioglitazone
T3 sequence (whole entry): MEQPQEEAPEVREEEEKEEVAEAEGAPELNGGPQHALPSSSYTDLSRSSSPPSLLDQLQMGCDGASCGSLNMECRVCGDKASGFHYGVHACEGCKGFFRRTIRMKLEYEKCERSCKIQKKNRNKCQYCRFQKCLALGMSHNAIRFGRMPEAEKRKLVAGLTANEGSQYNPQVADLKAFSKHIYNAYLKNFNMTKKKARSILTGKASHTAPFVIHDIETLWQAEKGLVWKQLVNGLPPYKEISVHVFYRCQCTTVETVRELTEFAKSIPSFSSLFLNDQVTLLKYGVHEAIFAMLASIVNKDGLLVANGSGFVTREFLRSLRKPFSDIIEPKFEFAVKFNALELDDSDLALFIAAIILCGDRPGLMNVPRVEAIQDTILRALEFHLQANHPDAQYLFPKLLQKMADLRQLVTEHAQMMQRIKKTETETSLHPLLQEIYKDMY

[4] = target: T4, Peroxisome proliferator-activated receptor alpha (Homo sapiens) (UniProt Q07869); assay: Agonist activity at human PPARalpha at 10 uM by Gal4 transactivation assay relative to pioglitazone
T4 sequence (whole entry): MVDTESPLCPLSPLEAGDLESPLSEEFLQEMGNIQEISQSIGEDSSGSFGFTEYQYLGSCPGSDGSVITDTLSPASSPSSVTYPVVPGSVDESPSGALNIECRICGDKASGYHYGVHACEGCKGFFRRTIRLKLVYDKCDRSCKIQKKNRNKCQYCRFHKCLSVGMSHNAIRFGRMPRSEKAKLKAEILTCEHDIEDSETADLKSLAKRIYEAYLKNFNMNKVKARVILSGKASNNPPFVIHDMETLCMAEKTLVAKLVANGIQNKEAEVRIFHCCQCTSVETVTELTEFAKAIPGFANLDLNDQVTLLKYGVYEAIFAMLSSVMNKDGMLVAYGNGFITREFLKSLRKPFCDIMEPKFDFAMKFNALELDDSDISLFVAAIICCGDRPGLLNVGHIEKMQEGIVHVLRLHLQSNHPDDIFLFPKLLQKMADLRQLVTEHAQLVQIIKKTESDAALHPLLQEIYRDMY

[5] = target: T1, Peroxisome proliferator-activated receptor gamma; assay: as §1; method in brief: as §2

SMILES	EC50 [1] [µM]	Activity [2] [%]	Activity [3]	Activity [4]	EC50 [5]
CCCCCCCOC(=O)C1C(c2ccccc2)C(C(=O)O)C1c1ccccc1 (stereo not given)	8.6	153	inactive	inactive	
O=C(O)C1C(c2ccccc2)C(C(=O)O)C1c1ccccc1 (stereo not given)			inactive	inactive	Not Active
COC(=O)C1C(c2ccccc2)C(C(=O)OCc2ccccc2)C1c1ccccc1 (stereo not given)			inactive	inactive	Not Active
O=C(O)C1C(c2ccccc2)C(C(=O)OCCO)C1c1ccccc1 (stereo not given)			inactive	inactive	Not Active
CCCCCCOC(=O)C1C(c2ccccc2)C(C(=O)O)C1c1ccccc1 (stereo not given)	3.6	66	inactive	inactive	
CCCCCCCCOC(=O)C1C(c2ccccc2)C(C(=O)O)C1c1ccccc1 (stereo not given)	9.3	100	inactive	inactive	
O=C(O)C1C(c2ccccc2)C(C(=O)N2CCCCC2)C1c1ccccc1 (stereo not given)			inactive	inactive	Not Active
Cc1ccccc1OC(=O)C1C(c2ccccc2)C(C(=O)O)C1c1ccccc1 (stereo not given)	10	138	inactive	inactive	
O=C(O)C1C(c2ccccc2)C(C(=O)Oc2ccc(O)cc2)C1c1ccccc1 (stereo not given)			inactive	inactive	Not Active

Other lines, results leading:

EC50 [1] [µM]	Activity [2] [%]	Activity [3]	Activity [4]	EC50 [5]	SMILES
3.3	123	inactive	inactive		Cc1cccc(OC(=O)C2C(c3ccccc3)C(C(=O)O)C2c2ccccc2)c1 (stereo not given)
		inactive	inactive	Not Active	O=C(O)C1C(c2ccccc2)C(C(=O)OCCCO)C1c1ccccc1 (stereo not given)
		inactive	inactive	Not Active	O=C(O)C1C(c2ccccc2)C(C(=O)N2CCOCC2)C1c1ccccc1 (stereo not given)
> 10	23	inactive	inactive		CCC(C)OC(=O)C1C(c2ccccc2)C(C(=O)O)C1c1ccccc1 (stereo not given)
		inactive	inactive	Not Active	COC(=O)C1C(c2ccccc2)C(C(=O)OC)C1c1ccccc1 (stereo not given)
4.8	71	inactive	inactive		CC(C)CCOC(=O)C1C(c2ccccc2)C(C(=O)O)C1c1ccccc1 (stereo not given)
		inactive	inactive	Not Active	CC(C)OC(=O)C1C(c2ccccc2)C(C(=O)O)C1c1ccccc1 (stereo not given)
